# Results as given in PMC4791037 (Environmental science & technology, 2015).
# Legend:
# [1] = system: Chinese hamster ovary (CHO) cell line AS52, clone 11-4-8; experiment: CHO cell chronic cytotoxicity assay; format: cell-based; conditions: mean bootstrap value, calculated as (LC50)^−1(10^3); CHO cells, 72 h
# [2] = system: genomic DNA damage in Chinese hamster ovary (CHO) cell line AS52, clone 11-4-8; experiment: Single cell gel electrophoresis; format: cell-based; conditions: CHO cells, 4 h; for GTI (±SE), genotoxicity index: mean bootstrap value, calculated as (50%TDNA)^−1(10^3)
# Summary of the method: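 CHO AS52 clone 11-4-8 cells (Ham's F12, 5% FBS, 37 °C, 5% CO2) exposed to test compound, then run in microplate comet assay. %Tail DNA scored only over concentrations with viability >70%. Microgel means were averaged per concentration and tested by one-way ANOVA with Holm-Sidak versus control (P ≤ 0.05). 50% Tail DNA concentration came from regression. Bootstrap replicates gave GTI values (1/M).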
# [3] = CHO cell chronic cytotoxicity assay; format: cell-based, Chinese hamster; conditions: Chinese hamster, CHO cells, line AS52, clone 11-4-8
Compound,"CTI (±SE), cytotoxicity index [1]","GTI (±SE), genotoxicity index [2]",CC50 at 72 h [3],genotoxicity (result in words) ([2]; SCGE assay)
"O=CCBr [BAL, bromoacetaldehyde]",64.6 ± 3.5 M⁻¹,2.68 ± 0.11 M⁻¹,,
"O=CC(Cl)Br (stereo not shown) [BCAL, bromochloroacetaldehyde]",207.4 ± 11.0 M⁻¹,1.61 ± 0.21 M⁻¹,,
"O=CC(Cl)(Cl)Br [BDCAL, bromodichloroacetaldehyde]",51.1 ± 4.3 M⁻¹,2.24 ± 0.05 M⁻¹,,
"O=CC(Br)Br [DBAL, dibromoacetaldehyde]",207.5 ± 2.1 M⁻¹,9.11 ± 0.60 M⁻¹,,
"O=CC(Cl)(Br)Br [DBCAL, dibromochloroacetaldehyde]",200.2 ± 1.4 M⁻¹,6.99 ± 0.28 M⁻¹,,
"O=CC(Cl)Cl [DCAL, dichloroacetaldehyde]",35.7 ± 0.8 M⁻¹,1.26 ± 0.03 M⁻¹,,
"O=CCI [IAL, iodoacetaldehyde]",170.4 ± 7.3 M⁻¹,0.96 ± 0.03 M⁻¹,,
"O=CC(Br)(Br)Br [TBAL, tribromoacetaldehyde]",279.8 ± 4.8 M⁻¹,3.00 ± 0.03 M⁻¹,3.58 µM,
"O=CC(Cl)(Cl)Cl [TCAL, trichloroacetaldehyde]",0.94 ± 0.03 M⁻¹,,,not genotoxic
